Bioassay records as filed in PubChem BioAssay.
Mdm2 ligase inh: inhibitors of human Mdm2 E3 ubiquitin ligase | cell-based MDM2 ubiquitination luciferase reporter, 2 h; 0 = plate control, 100 = twice control, blank-subtracted | signal enhancement, % at 5 µM | 0.11% of 210,000 active | AID 1230;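 active means signal enhancement of 30% or more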;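 further: luminescence tracks abundance of the self-degrading MDM2-luciferase fusion protein; higher signal means inhibition of MDM2 E3 ligase activity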
Target sequence (Q00987 whole entry, looked up, the tested form may be a part): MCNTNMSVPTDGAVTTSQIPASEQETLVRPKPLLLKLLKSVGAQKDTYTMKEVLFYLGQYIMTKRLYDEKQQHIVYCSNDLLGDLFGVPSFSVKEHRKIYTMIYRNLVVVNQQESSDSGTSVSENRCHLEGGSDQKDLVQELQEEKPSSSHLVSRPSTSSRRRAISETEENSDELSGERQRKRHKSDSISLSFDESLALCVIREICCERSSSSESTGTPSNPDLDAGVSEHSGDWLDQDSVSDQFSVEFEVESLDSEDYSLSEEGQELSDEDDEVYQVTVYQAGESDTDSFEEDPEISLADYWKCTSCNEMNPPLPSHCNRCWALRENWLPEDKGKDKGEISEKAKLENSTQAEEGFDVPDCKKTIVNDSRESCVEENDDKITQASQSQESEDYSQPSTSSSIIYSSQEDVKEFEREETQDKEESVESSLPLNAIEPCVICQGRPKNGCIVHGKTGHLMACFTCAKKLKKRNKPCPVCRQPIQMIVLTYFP
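Test system: mammalian cells stably expressing self-ubiquitinating, self-degrading MDM2 E3–luciferase fusion; Amount: 2000 cells in each well; Medium: DMEM; Schedule: 4 h settle plus 2 h compound, 37 °C; Technique: SteadyLite luciferase luminescence after 15 min room-temperature reagent incubation; Benchmarks: plate control and blank wells.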
HSF1 activator: increases HSF-1 driven luciferase reporter signal; NIH3T3-HGL HSF-1 luciferase reporter, MG132, 8 h; 100% = twice DMSO control signal; activation, % at 9 µM; 1.7% of 300,000 active;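 active means mean replicate activation of at least 50% with a set share of replicates each reaching 50%; inconclusive means only one of those two conditions met; inactive means mean below 50% and too few replicates reaching it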;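 further: 0% = median of the neutral control wells and 100% = twice that signal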
Rad51 HR inh: blocks human Rad51 in homologous recombination. Q06609. hRad51 DNA strand exchange, fluorescence dequenching. inhibition, % at 10 µM. 0.085% of 200,000 active;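 active means inhibition above 40% at the single screening dose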;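 further: 0% = DMSO control wells and 100% = blanks with heterologous ssDNA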
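Test system: preformed human Rad51 ssDNA filaments; also added: Donor/quencher-labelled 47-bp dsDNA substrate; doses: 10 µM final, single point; times: 37 °C 15-min filament assembly, 30-min compound preincubation, 15-min exchange; detection: FRET fluorescence dequenching, excitation 485 nm, emission 520 nm; read-out basis: Fluorescence-based percent inhibition, control- and blank-normalised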
HSF1 inhib: HSF1 inhibition | activity change, negative = inhibition, % at 7.5 µM (by protocol) | 0.77% of 300,000 active | NIH3T3-HGL HSE-luciferase, MG132-induced, luminescence 8 h; active compounds read low;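 active means more than half of replicate wells show activity change below -50%, luminescence cut by over half; inconclusive means some wells, but at most half, below -50%; inactive means no replicate well below -50%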;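 further: luciferase reports HSF-1 transcriptional activity via heat shock element; 0% = median of DMSO wells and -100% = zero luminescence signal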
Hsp70 act: switches on Hsp70 transcription; HeLa Hsp70 promoter luciferase reporter, luminescence; scaled: vehicle 0, proteasome-inhibitor control 100%; activation, % at 10 µM; 0.04% of 200,000 active;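 active means activation above the mean across all tested compounds plus 3 SD, cutoff set per campaign, cut at about 5.5% in these data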;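 further: 100% = MG132 at 30 µM as the positive control and 0% = DMSO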
HSV replic up: HSV replication enhancement; HSV replication augmentation in cells, fold increase; maximum fold increase; 0.005% of 220,000 active; in the data active means maximum fold increase above about 1.5; inconclusive means no clear call, values can overlap the other calls; tested in PC3 cells
Starred values were filed as active, the others as inactive; i = inactive; ? = inconclusive; / = no result shown. A selection: hits, their analogues and other compounds. The true share with any hit is near 2.6%.

SMILES	Mdm2 ligase inh	HSF1 activator	Rad51 HR inh	HSF1 inhib	Hsp70 act	HSV replic up
COc1cccc(Nc2ccc(C(=O)O)cc2N)c1	/	-69	/	-66*	/	/
COc1ccc(-n2nnc3c(SCC(=O)N4CCCc5ccccc54)ncnc32)cc1	/	57*	/	30	/	/
CCN(CC)C(=N)/C(C#N)=N/Nc1ccc(C)cc1	-11	57*	-6	30	/	i
CCCCCOC(=O)C1=C(C)NC(=O)NC1c1ccc2c(c1)OCO2 (stereo not drawn)	/	19	/	2	/	/
CN(C(=O)c1cccc(COc2ccc(Cl)cc2Cl)c1)c1ccccc1	46*	-26	/	-15	0	i
CC(NC(=O)CN1CCN(c2ccc(Cl)cc2)CC1)c1ccccc1 (stereo not drawn)	/	7	/	5	/	/
O=c1c2ccccc2cnn1-c1ccc2ccccc2c1	-57	62*	3	29	0	i
CCOC(=O)c1ccc(N2C(=O)CC(N3CCN(Cc4ccccc4)CC3)C2=O)cc1 (stereo not drawn)	5	3	-4	-4	-1	i
Nc1ccc(C(=O)CC(=O)Nc2ccc(Cl)cc2)cc1	/	-3	/	2	/	/
Clc1ccc(-c2nnc(SCc3nc4ccccc4[nH]3)o2)c(Cl)c1	8	75*	6	45	0	i
O=C(Nc1ccc(-c2ccc(N3CCCCC3)nn2)cc1)c1ccco1	/	-6	/	7	/	/
Cc1ccc(NC(=O)CSc2nnc(-c3ccoc3C)n2CCCN(C)C)cc1Cl	/	40	/	2	/	/
Clc1ccccc1CSc1nnc(-c2ccccn2)n1Cc1ccco1	-8	120*	0	96	0	i
COCCn1c(C)cc(C(=O)COC(=O)c2ccc(-n3nc(C)cc3C)cc2)c1C	-23	60*	-2	14	0	i
C(#Cc1ccccc1)CN1CCN(c2ccccn2)CC1	-1	-79	-5	-72*	-1	i
CC(/C=N\NC(=O)c1cc(C)oc1C)=C\c1ccccc1	-12	-55	9	-52*	0	i
CC(=O)c1ccc(NC(=O)C2CCN(S(=O)(=O)c3cccc4cccnc34)CC2)cc1	-22	-69	6	-62*	0	i
CC(C)C(C)(C#N)NC(=O)CSc1nc2scc(-c3ccc(F)cc3)c2c(=O)n1Cc1ccccc1 (stereo not drawn)	10	5	-6	2	0	i
COc1ccc(S(=O)(=O)NCCc2c(C)nn(C)c2Oc2ccccc2)cc1	-13	12	2	1	0	i
Cc1ccsc1/C=C/c1ccc2cccc(O)c2n1	-1	71*	-3	46	0	i
Cc1cccc(C)c1N1CCN(C(=O)Nc2ccc3c(c2)OCCO3)CC1	-9	-51	0	-48	0	i
COCCCN1C(=O)N(c2ccccc2)C(=O)C1CC(=O)Nc1ccc(F)cc1 (stereo not drawn)	/	-11	/	1	/	/
Clc1ccc(CO/N=C/c2c(-c3ccccc3)nc3n2CCS3)c(Cl)c1	-8	74*	0	30	0	i
O=C(COc1ccc(Br)cc1)Nc1ccc(-c2nnc(-c3ccco3)o2)cc1	-15	51*	1	28	1	i
COc1cc(/C=N/Nc2nc3ccccc3s2)ccc1OC(=O)c1ccccc1F	-1	85*	17	66	0	i
SMILES	Mdm2 ligase inh	HSF1 activator	Rad51 HR inh	HSF1 inhib	Hsp70 act	HSV replic up
Cc1c(C2=CCN(S(=O)(=O)c3ccc(Br)cc3)CC2)c2ccccc2n1C	-6	-70	-40	-60*	0	i
COc1ccc(-c2nc(C#N)c(N3CCCCC3)o2)cc1	/	74*	/	20	/	/
Cc1ccc(CNC(=O)C2CCN(S(=O)(=O)c3c(C)noc3/C=C/c3ccco3)CC2)cc1	-9	27	2	16	0	i
Cc1ccc(N=Nc2ccc(O)c3ncccc23)cc1C	-3	-55	-3	-51*	0	i
O=C(CSC1=NCCS1)Nc1nc2ccccc2s1	/	56*	1	29	0	i
COC(=O)Cc1ccc(NC(=O)c2ccc(C)c(C)c2)cc1	-18	71*	2	39	0	i
O=S1(=O)Nc2c(ccc3cccnc23)-c2ccccc21	-29	158*	/	142	0	i
Cc1ccc(-n2nc3c(=O)n(CC(=O)NC4CCCCCC4)nc(C)c3c2C)cc1	/	-6	/	-1	/	/
COCc1cc(CN2CCCC(C(=O)Nc3ccc(-c4ccco4)cc3)C2)ccc1OC (stereo not drawn)	/	64*	/	19	/	/
Cc1cccc(-c2cc(C(=O)Nc3ccncc3)c3ccccc3n2)c1	/	63*	/	50	/	/
c1coc(CSc2ncnc3c2oc2ccccc23)c1	1	66*	/	29	/	i
CCOC(=O)C(N)CSC1CC(=O)N(CCc2ccccc2)C1=O (stereo not drawn)	/	16	/	7	/	/
Oc1ccc(Cl)cc1-c1cc(-c2ccccc2Cl)[nH]n1	-3	20	6	10	0	i
CCOc1ccc(-c2cnc3ccccc3n2)cc1	-84	-58	/	-58*	/	i
CCOc1cc(C(c2c(C)[nH][nH]c2=O)c2c(C)[nH][nH]c2=O)ccc1OC(=O)c1cccc([N+](=O)[O-])c1	3	-5	1	5	0	i
O=C(Nc1cccc2cccnc12)c1ccccc1Cl	/	91*	/	50	/	/
NS(=O)(=O)c1cccc(NC(=O)Cn2nc(C(=O)O)c3ccccc3c2=O)c1	/	-3	/	-2	/	/
CCC(=O)N1N=C(c2ccc(Cl)cc2)CC1c1ccco1 (stereo not drawn)	-3	12	-1	7	/	i
COc1cc2[nH]c(=S)n(Cc3ccco3)c(=O)c2cc1OC	-3	140*	-5	77	0	i
N/C(=N\OC(=O)CCC1CCCC1)c1ccccc1	-21	17	24	5	0	i
CCc1cc[n+](CC(=O)Nc2ccc(Cl)cc2Cl)cc1	-11	-77	-7	-72*	0	i
